Experiments:
[1] = folding enthalpy; higher = less favourable; fluorescence melt of hairpins on a sequencing array, two-state fit; settings: sodium 0.088 M
In short: (§1)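 Folding enthalpy and melting temperature were estimated with bootstrapped two-state fits and combined across four replicates by inverse-variance weighting, with fitted temperatures raised by 9.35 °C to match UV melts. The data were Cy3 fluorescence of library hairpins, with annealed Cy3 and quencher oligos, on a sequenced MiSeq flow cell in 50 mM Na-HEPES pH 8.0, 25 mM NaCl, imaged in 2.5 °C steps up to 60 °C and normalised to pre-quench Cy3 and control constructs.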

[2] = melting temperature; fluorescence melt of hairpins on a sequencing array, two-state fit, raised by 9.35 °C to match UV melts; settings: sodium 0.088 M
In short: as §1

Sequence	folding enthalpy [1]	Tm [2]
GCAATCGAAAGATGCTGC ((((((....)))..)))	-28.2 kcal/mol	51.1 °C
GCAATCGGAAACGATCGC ((.((((....)))).))	-36.4 kcal/mol	47.2 °C
GCAATCGGAAACGGTTGC ((((.((....)).))))	-43.8 kcal/mol	55.8 °C
GCAATGAAAATTGC (((((....)))))	-22.7 kcal/mol	50.7 °C
GCAATGCGAAAGCAACGC ((..(((....)))..))	-14.4 kcal/mol	40.2 °C
GCAATGCGAAAGCACTGC (((.(((....))).)))	-36.8 kcal/mol	51.6 °C
GCAATGCGAAAGCAGCGC ((..(((....)))..))	-18.8 kcal/mol	55.9 °C
GCAATGCGAAAGCATAGC ((.((((....)))).))	-18.6 kcal/mol	57.8 °C
GCAATGCGAAAGCCATGC (((..((....))..)))	-18.3 kcal/mol	37.8 °C
GCAATGCGAAAGCGTAGC ((.(.((....)).).))	-15.8 kcal/mol	42.7 °C
GCAATTGAAAAATTGC ((((((....))))))	-32 kcal/mol	53.4 °C
GCAATTGGAAACAACTGC (((.(((....))).)))	-26.6 kcal/mol	34.8 °C
GCAATTGGAAACAATCGC ((.((((....)))).))	-27.4 kcal/mol	38.8 °C
GCACAAGGAAACTCGTGC ((((.((....)).))))	-31.4 kcal/mol	43.8 °C
GCACACCGAAAGGTTGC (((.(((....))))))	-28.6 kcal/mol	53.6 °C
GCACACCGAAAGGTTTGC (((.(((....))).)))	-40.7 kcal/mol	52.3 °C
GCACACGAAAGTGAATGC ((((((....)))..)))	-23.9 kcal/mol	42.8 °C
GCACACGAAAGTGCGTGC ((((((....)))..)))	-17 kcal/mol	52.1 °C
GCACACGAAAGTGGTGC ((((((....))).)))	-33 kcal/mol	59.6 °C

Sequence	folding enthalpy [1]	Tm [2]
GCACACGAAAGTGTGTGC ((((((....)))..)))	-18.9 kcal/mol	68.2 °C
GCACACGGAAACGTACGC ((..(((....)))..))	-25.2 kcal/mol	35.6 °C
GCACAGCGAAAGCACTGC (((..((....))..)))	-11.7 kcal/mol	35.8 °C
GCACAGCGAAAGCCCTGC (((..((....))..)))	-8.82 kcal/mol	32.1 °C
GCACAGCGAAAGCTTTGC (((.(((....))).)))	-41.2 kcal/mol	51.8 °C
GCACAGGGAAACCTGTAC (.(((((....))))).)	-12.6 kcal/mol	40.3 °C
GCACATGGAAACATATGC (((.(((....))).)))	-26 kcal/mol	36 °C
GCACATTCGAAAGAATGC (((..(((....))))))	-13.8 kcal/mol	33 °C
GCACCAGGAAACTAGTGC ((((.((....)).))))	-29.2 kcal/mol	40.2 °C
GCACCCCCGAAAGGGTGC (((..(((....))))))	-30.6 kcal/mol	66.6 °C
GCACCCCGAAAGGGATGC (((.(((....))).)))	-40.6 kcal/mol	57.5 °C
GCACCCGAAAGGGAGTGC ((((((....)))..)))	-38.3 kcal/mol	54 °C
GCACCCGAAAGGGATGC ((((((....))).)))	-28.7 kcal/mol	60.5 °C
GCACCCGAAAGGGCTGC ((((((....))).)))	-31.4 kcal/mol	55.2 °C
GCACCCGAAAGGGGTTGC ((((((....)))..)))	-15.4 kcal/mol	52.3 °C
GCACCCGGAAACGGGCGC ((.((((....)))).))	-38 kcal/mol	61.5 °C
GCACCGCGAAAGCAATGC (((..((....))..)))	-8.2 kcal/mol	27.3 °C
GCACCGCGAAAGCAGGGC ((.(.((....)).).))	-16 kcal/mol	57.5 °C
GCACCGCGAAAGCCCTGC (((..((....))..)))	-7.23 kcal/mol	28.2 °C

Source: the array DNA melting data of Ke et al. (doi:10.1101/2024.01.08.574731)
